From ChEMBL document CHEMBL3797137, “New ligands of the ghrelin receptor based on the 1,2,4-triazole scaffold by introduction of a second chiral center” (Bioorg Med Chem Lett, 2016) come the findings set out here.

In assay [1] the target is T1, Growth hormone secretagogue receptor type 1 (Homo sapiens, UniProt Q92847). Briefly: Antagonist activity at human GHS-R1a expressed in HEK293T cells assessed as inhibition of ghrelin-induced stimulation after 45 mins by HTRF-based IP3 turnover assay. In kind it is functional, cell-based. As to conditions: HEK-293T. On the technique in general: TR-FRET usually uses a lanthanide donor and a delayed reading to cut background.
T1 sequence (Q92847 whole entry): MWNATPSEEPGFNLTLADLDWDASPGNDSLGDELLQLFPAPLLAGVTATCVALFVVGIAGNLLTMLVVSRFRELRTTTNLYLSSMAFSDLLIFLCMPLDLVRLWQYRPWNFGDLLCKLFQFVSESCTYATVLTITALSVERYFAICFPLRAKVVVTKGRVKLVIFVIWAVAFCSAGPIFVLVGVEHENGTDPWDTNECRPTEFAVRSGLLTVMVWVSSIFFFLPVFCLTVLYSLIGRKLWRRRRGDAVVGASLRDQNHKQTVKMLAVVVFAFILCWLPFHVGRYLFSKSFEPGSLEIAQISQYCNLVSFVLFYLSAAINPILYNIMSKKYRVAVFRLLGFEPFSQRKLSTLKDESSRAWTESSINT

Assay [2] concerns the target T1, Growth hormone secretagogue receptor type 1. Briefly: Competitive binding affinity to human SNAP-tagged GHS-R1a expressed in HEK293T cells incubated at 4 degC for 3 hrs or at room temperature for 1 hr by Tag-lite assay. In kind it is cell-based, HEK-293T. An outline of the steps:
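Tag-lite binding measured by FRET between terbium cryptate attached to SNAP-tag-fused GHS-R1a and a red fluorescent high-affinity ghrelin ligand. Ki obtained from the fluorescent binding data.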

Structures are written as SMILES.

A word on the Ki: it is a dissociation constant, usually derived from enzyme kinetics or from competition with a known ligand. Low values mean tighter binding, high ones weaker binding. Take `COc1ccc(Cn2c([C@@H](Cc3c[nH]c4ccccc34)NC(=O)CO)nnc2[C@@H](Cc2c[nH]c3ccccc23)NC(=O)[C@H](CC(C)C)NC(=O)[C@H](CC(C)C)NC(C)=O)cc1`: the Emax in assay [1] stood at 0%. Affinity in assay [2] was put at a Ki of 3 nM.
